# Screens: PubChem BioAssay, Broad Institute
# Tcruzi prolif: T. cruzi proliferation inhibition. inhibition, % at 8.34 µM. T. cruzi beta-gal in NIH3T3, GalScreen luminescence, 90 h. AID 624255. 77,000 compounds, 5.9% hits;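 active means mean inhibition above about 93%, with at least 55% of replicates each passing it, limit read from the data, passing the limit was not always enough; inconclusive means only one of those two conditions holds; inactive means neither condition holds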
# IDH1 R132H inh: inhibitors of human IDH1 R132H | IDH1 R132H reductase, diaphorase/resazurin fluorescence, 60 min | inhibition, % at 10 µM | O75874 | 70,000 compounds, 0.18% hits | AID 624101; in the data active means inhibition above about 34%; inconclusive means no clear call, values can overlap the other calls; inactive means below about 11%;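 further: 0% = DMSO and 100% = no enzyme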
# Pf Dd2 growth: blocks growth of Plasmodium falciparum Dd2 parasites | 94,000 compounds, 2.3% hits | P. falciparum Dd2 growth, SYBR Green, 72 h; hits give low values | activity change, % at 10 µM; in the data active means activity change below about -80%; inconclusive means no clear call, values can overlap the other calls
# GASC1 inh: KDM4C (human) demethylase inhibition; Q9H3R0; 96,000 compounds, 0.15% hits; AID 720574; inhibition, % at 12.5 µM; GST-KDM4C 2-372, H3K9me3 peptide, LANCE TR-FRET;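 active means mean replicate inhibition above about 25%, with at least 55% of replicates also reaching it, limit read from the data, passing the limit was not always enough; inconclusive means only one of those two conditions met; inactive means neither condition met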
# Target sequence (Q9H3R0 2-372 limits assumed): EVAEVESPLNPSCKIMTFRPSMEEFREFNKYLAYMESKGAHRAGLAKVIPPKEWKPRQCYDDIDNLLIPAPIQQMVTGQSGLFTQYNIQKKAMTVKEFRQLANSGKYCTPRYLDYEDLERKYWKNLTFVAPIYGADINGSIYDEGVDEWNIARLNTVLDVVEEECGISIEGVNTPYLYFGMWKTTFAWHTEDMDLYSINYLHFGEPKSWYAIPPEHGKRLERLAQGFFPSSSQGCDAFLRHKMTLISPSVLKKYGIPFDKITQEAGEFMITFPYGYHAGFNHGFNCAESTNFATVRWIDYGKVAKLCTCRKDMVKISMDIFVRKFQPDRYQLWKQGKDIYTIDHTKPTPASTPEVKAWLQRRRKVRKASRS
#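 Test system: N-terminal GST-fused human GASC-1 (KDM4C) fragment, residues 2-372; quantity: GASC-1 enzyme at 10 nM final in reaction; dosing: single dose; schedule: 30 min demethylation and 1 h detection at room temperature; signal: LANCE TR-FRET, excitation 340 nm, emissions 618 and 671 nm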
# Numbers without * were called inactive; ? = inconclusive; / = no result shown; ! = repeats disagree. The list is not random: actives were taken first. Their share in the collection is about 5.8%.
SMILES,Tcruzi prolif,IDH1 R132H inh,Pf Dd2 growth,GASC1 inh
COc1cccc(C#Cc2ccc([C@H]3[C@@H](C#N)N(C(=O)C4CCCC4)[C@@H]3CO)cc2)c1,/,/,-83*,-1
C[C@H](CO)N1C[C@H](C)[C@@H](CN(C)Cc2ccccc2)Oc2c(NC(=O)c3ccncc3)cccc2C1=O,65,/,-28,0
COc1ccc(S(=O)(=O)N(C)C[C@@H]2Oc3cc(C#CC4CCCC4)ccc3S(=O)(=O)N([C@H](C)CO)C[C@H]2C)cc1,13,0,-49,1
COc1ccc(CN(C)C[C@H]2OCCCC[C@@H](C)Oc3ccc(NC(=O)Nc4ccc(OC)cc4)cc3C(=O)N([C@@H](C)CO)C[C@@H]2C)cc1,81,-2,-65,/
COc1ccc(OC)c(N(CC(=O)Nc2ccc(Br)cc2F)S(C)(=O)=O)c1,/,0,/,/
CO[C@@H]1CN(C)C(=O)c2cc(NC(=O)c3ccc(-c4ccccc4)cc3)ccc2OC[C@@H](C)NC[C@@H]1C,/,0,-97*,-2
C[C@@H]1CCCCO[C@H](CN(C)Cc2ccc(Cl)c(Cl)c2)[C@@H](C)CN([C@@H](C)CO)C(=O)c2cc(NC(=O)Nc3ccc4c(c3)OCO4)ccc2O1,65,/,-91*,-5
C[C@@H]1CN([C@@H](C)CO)C(=O)Cc2cc(NC(=O)Cc3cn(C)c4ccccc34)ccc2O[C@@H]1CN(C)Cc1ccc(Cl)c(Cl)c1,82,/,-39,-1
COc1ccc(-c2nc(SCC(=O)Nc3ccc(Br)c(Cl)c3)n[nH]2)cc1,/,1,/,/
CCCN(C)C[C@H]1Oc2cc(C#Cc3cccnc3)ccc2S(=O)(=O)N([C@@H](C)CO)C[C@H]1C,15,-5,-84*,-1
CCCNC(=O)N1[C@H](C#N)[C@H](c2ccc(C#Cc3ccc(F)cc3)cc2)[C@H]1CO,93,/,-86*,0
C[C@@H]1CCCCO[C@@H](CN(C)CC2CCCCC2)[C@H](C)CN([C@H](C)CO)C(=O)c2cc(NC(=O)Nc3cccc4ccccc34)ccc2O1,120,-3,-89*,-2
O=C(Nc1ccc2c(c1)[C@@H]1C[C@H](CC(=O)N3CCc4ccccc4C3)O[C@H](CO)[C@@H]1O2)Nc1ccccc1F,/,0,-52,-2
C[C@@H]1CN([C@@H](C)CO)C(=O)c2cccc(NC(=O)C3CCCCC3)c2O[C@@H]1CN(C)Cc1ccc(C(=O)Nc2ccccc2N)cc1,57,/,-85*,0
C[C@@H]1CN([C@@H](C)CO)C(=O)c2cccc(NC(=O)Nc3ccccc3)c2O[C@@H]1CN(C)C(=O)Nc1ccc(F)cc1,45,2,-91*,-1
COc1ccc(NC(=O)Nc2ccc3c(c2)C(=O)N([C@@H](C)CO)C[C@H](C)[C@@H](CN(C)Cc2ccc(C(F)(F)F)cc2)OCCCC[C@@H](C)O3)cc1,66,/,-91*,-2
CCOc1nc(NCCO)nc(Nc2ccc(OC)cc2OC)n1,/,0,/,/
CC1(C)Cc2c(c(N3CCOCC3)nc3sc4c(=O)[nH]nnc4c23)CO1,/,0,/,/
C[C@@H]1CN([C@@H](C)CO)C(=O)Cc2cc(NC(=O)Nc3ccc4c(c3)OCO4)ccc2O[C@H]1CN(C)Cc1ccc2c(c1)OCO2,70,-11,-87*,2
CC(C)NC(=O)N1[C@@H](CO)[C@@H](c2ccccc2)C12CN(Cc1ccc(Cl)cc1)C2,/,/,-69,-1
CS(=O)(=O)N1[C@H](C#N)[C@H](c2ccc(C#CC3CCCCC3)cc2)[C@H]1CO,99*,/,-20,-2
Cc1ccc(-c2ccc([C@H]3[C@@H](CO)N4C(=O)CN(C(=O)Nc5cccc(F)c5)C[C@H]34)cc2)cc1,/,/,-84*,-2
CO[C@H]1CN(C)C(=O)c2ccc(NC(=O)C3CCCC3)cc2OC[C@H](C)N(C(C)=O)C[C@H]1C,/,0,/,47*
O=C(Nc1ccc(F)cc1)N1CCCCN2[C@H](CO)[C@H](c3ccc(-c4cccc(F)c4)cc3)[C@H]2C1,49,/,-26,0
C[C@H](O)C#Cc1cnc2c(c1)C(=O)N([C@@H](C)CO)C[C@@H](C)[C@@H](CN(C)C(=O)Cc1ccncc1)O2,/,1,-95*,0
SMILES,Tcruzi prolif,IDH1 R132H inh,Pf Dd2 growth,GASC1 inh
COc1ccc(C#Cc2ccc3c(c2)[C@H]2[C@H](CCN2C(=O)c2ccccn2)[C@@H](CO)N3)cc1,/,/,-91*,-2
O=C(O)c1cccc(/C=N/NC(=O)c2ccc(C(=O)NO)cc2)c1,/,-1,/,/
COc1ccc(NC(=O)CCSc2ccc([N+](=O)[O-])cc2)cc1,/,0,/,/
COC(=O)c1c(NC(=S)NC(C)c2ccncc2)sc2c1CCC(C)C2 (centres undefined),/,0,/,/
COc1ccccc1C#Cc1ccc([C@H]2[C@@H](C#N)N(C(=O)C3CCCC3)[C@H]2CO)cc1,/,/,-97*,-3
C[C@@H]1CCCCO[C@H](CN(C)C(=O)Nc2cccc3ccccc23)[C@@H](C)CN([C@@H](C)CO)C(=O)c2cc(NC(=O)Nc3ccc(C(F)(F)F)cc3)ccc2O1,77,1,-81*,-2
C/C=C/c1ccc([C@@H]2[C@@H](CO)N3CCCCN(S(=O)(=O)c4ccc(F)cc4)C[C@H]23)cc1,86,/,-11,-3
O=C(CNS(=O)(=O)c1cc(Cl)ccc1Cl)Nc1cccc([N+](=O)[O-])c1,/,0,/,/
COc1ccccc1-c1nnc(SCC(=O)Nc2ccccc2C(F)(F)F)n1C,/,0,/,/
COc1ccc(OCc2nnc3n2N=C(c2ccc(OC)c(OC)c2)C(c2ccccc2)S3)cc1 (centres undefined),/,0,/,/
Cc1ccc(S(=O)(=O)N2Cc3ccccc3CC2C(=O)Nc2sc3c(c2C#N)CCCC3)cc1 (centres undefined),/,2,/,/
Cc1ccc(S(=O)(=O)Nc2cccc3c2O[C@H](CN(C)Cc2ccc(C(=O)Nc4ccccc4N)cc2)[C@H](C)CN([C@H](C)CO)C3=O)cc1,50,/,-85*,3
Cc1noc(C)c1NC(=O)N(C)C[C@@H]1OCCCC[C@@H](C)Oc2ccc(NC(=O)Cc3ccccc3)cc2C(=O)N([C@@H](C)CO)C[C@@H]1C,/,0,/,/
Cn1c(SCC(=O)c2cccc([N+](=O)[O-])c2)nnc1-c1cc2ccccc2o1,/,0,/,/
C[C@@H]1CN([C@@H](C)CO)C(=O)c2c(c3ccccc3n2C)-c2ccccc2CO[C@H]1CN(C)C(=O)Nc1cccc(Cl)c1Cl,/,/,-94*,-4
C[C@H](CO)N1C[C@H](C)[C@H](CN(C)S(=O)(=O)c2ccc(C(F)(F)F)cc2)OCc2ccccc2-c2ccccc2C1=O,93,-5,-85*,-1
C[C@@H]1CCCCO[C@@H](CN(C)C(=O)Nc2cccc3ccccc23)[C@@H](C)CN([C@H](C)CO)C(=O)c2cc(NS(=O)(=O)c3ccc(F)cc3)ccc2O1,-4,1,-35,-1
CC1CCc2c(sc3ncnc(NCCc4nc5ccccc5[nH]4)c23)C1 (centres undefined),/,1,/,/
COc1ccc(S(=O)(=O)N2CC3(CN(C(=O)CN(C)C)[C@H](CO)c4c3c3ccc(OC)cc3n4C)C2)cc1,/,/,-84*,0
CC(C)NC(=O)Nc1cccc2c1O[C@H](CN(C)Cc1ccc(C(=O)Nc3ccccc3N)cc1)[C@H](C)CN([C@@H](C)CO)C2=O,/,4,-84*,-1
